GSTO1 counter: blocks human GSTO1 in RBBP9 counter-screen | recombinant GSTO1, activity-based probe fluorescence polarization | AID 1974 | P78417 | inhibition, % at 5.96 µM | 300,000 compounds, 1.1% hits;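 active = inhibition above the campaign mean inhibition plus 3 SD, cut at about 35% in these data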
PAD4 FP inh: inhibitors of human PAD4; recombinant PAD4, RCA probe fluorescence polarization; inhibition, % at 6.36 µM; 330,000 compounds, 0.41% hits; AID 485272;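 active = percent inhibition above a cutoff equal to the mean of all tested compounds plus 3 SD, cut at about 15% in these data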
SIAE primary: blocks human sialic acid acetylesterase; inhibition, % at 9.66 µM; AID 1053197; 370,000 compounds, 0.69% hits; Q9HAT2; SIAE FP-Rh probe binding, fluorescence polarization;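 active = inhibition above a cutoff: mean of compounds within the control limits plus 3 SD of those, cut at about 17% in these data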
Target sequence (Q9HAT2 whole entry, looked up): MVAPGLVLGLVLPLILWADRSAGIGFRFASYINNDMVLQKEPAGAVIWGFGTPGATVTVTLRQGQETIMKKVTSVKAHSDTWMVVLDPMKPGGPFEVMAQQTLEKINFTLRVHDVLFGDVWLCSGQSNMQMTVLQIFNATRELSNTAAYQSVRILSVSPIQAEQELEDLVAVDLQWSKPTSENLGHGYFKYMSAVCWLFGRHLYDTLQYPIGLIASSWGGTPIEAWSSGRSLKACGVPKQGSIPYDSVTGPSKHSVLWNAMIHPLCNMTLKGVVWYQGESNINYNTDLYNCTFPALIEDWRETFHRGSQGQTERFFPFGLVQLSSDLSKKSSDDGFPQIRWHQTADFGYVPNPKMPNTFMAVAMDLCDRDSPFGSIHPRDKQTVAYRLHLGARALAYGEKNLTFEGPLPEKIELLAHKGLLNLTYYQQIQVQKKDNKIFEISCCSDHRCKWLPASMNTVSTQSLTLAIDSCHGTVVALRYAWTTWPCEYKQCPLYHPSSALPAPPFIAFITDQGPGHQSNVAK
Apaf-1 inh: inhibitors of human Apaf-1 apoptosome | O14727 | 330,000 compounds, 0.71% hits | inhibition, % at 20 µM | reconstituted apoptosome caspase-3 activity, DEVD-Rh110 fluorescence; active = inhibition of at least 40% at 20 µM
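Assay system: Apoptosome proteins | Medium: pH 7.5 Hepes buffer with CHAPS, BSA, DTT | Also added: Cytochrome c and DEVD-Rh110 substrate | Times: 30 min plus 50 min, RT | Detection: Rhodamine 110 fluorescence at Ex 480/Em 540 nm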
TDP2 absorb: blocks human TDP2 phosphodiesterase activity; O95551; recombinant TDP2, T5PNP hydrolysis, p-nitrophenol absorbance 415 nm; inhibition, % at 12.8 µM; 370,000 compounds, 0.34% hits;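 active = inhibition above the mean of all tested compounds plus 3 SD, set per campaign, cut at about 25% in these data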
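test system = human TDP2 enzyme | input = TDP2 enzyme at 120 nM final | medium = 50 mM Tris-HCl pH 7.5 with Mg2+, KCl, DTT, BSA | also added = T5PNP substrate, 5 mM | times = 2 h at 37 °C | technique = epi absorbance | benchmarks = high control without enzyme, low control DMSO plus TDP2 | replication = each compound tested once, singlicate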
TCR CD3 inh: blocks the human TCR-CD3 interaction | 360,000 compounds, 0.37% hits | inhibition, % at 9.4 µM | AID 651800 | TAMRA-labeled TCR probe fluorescence, biochemical; in the data active = inhibition above about 19%;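 note: recombinant mutant TCR 2C K166C tagged with TAMRA read by polarization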
SIAE inh conf: human SIAE inhibition, confirmation; SIAE FP-Rh activity-based probe, fluorescence polarization; shares compounds with SIAE primary; 2,300 compounds, 13% hits; inhibition, % at 9.66 µM;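 active = mean inhibition of the replicates above the hit cutoff set in the primary screen, cut at about 17% in these data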;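 note: inhibitors lower polarization as more probe stays unbound to SIAE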
Large screens that a line does not name were inactive (follow-up assays come after a bar, where shown); ! = not confirmed by another sample. This is a sample that favours compounds with a hit; in the whole collection about 2.4% have one here.

Cc1nc(SCC(=O)N2CCN(C(=O)c3cccs3)CC2)c2c(C)c(C)sc2n1	SIAE primary 17 (no result: GSTO1 counter, PAD4 FP inh) | SIAE inh conf inactive
NC1=NC[C@@H](Cc2ccc(O)cc2)N1CCc1cc(C(F)(F)F)cc(C(F)(F)F)c1	none
O=C(Nc1ccc(F)c(Cl)c1)Nc1csc2ccccc12	SIAE primary 23 | SIAE inh conf inactive
Cc1ccc(-c2nn(-c3ccccc3)cc2C(=O)N2CCOCC2)cc1	none
CN(CC(=O)Nc1c(Cl)cccc1Cl)C(=O)c1ccccc1SCC(=O)N1CCCC1	none
O=C1c2ccccc2C2=Nc3ccccc3SC(c3cccc(F)c3)C12 (stereo not given)	SIAE primary 18 | SIAE inh conf inactive
COc1cc(OC)c(C2Nc3cccc4cccc(c34)N2)c(OC)c1	SIAE primary 21 (no result: GSTO1 counter, PAD4 FP inh) | SIAE inh conf inactive
O=C(CN1C(=O)NC2(CCCCC2)C1=O)Nc1cccc(Cl)c1Cl	none (no result: GSTO1 counter)
Brc1ccc2[nH]ncc2c1	none
CC(=O)Nc1nc(C)cs1	none
CCN(CC)CC(=O)Nc1c(Br)ccc2c1OCO2	none
Cc1ccc(NC(=O)NNC(=O)c2cc3ccccc3cc2O)c(C)c1	SIAE primary 22 | SIAE inh conf inactive
CN(C(=O)CSc1nc2sc3c(c2c(=O)n1C)CCC3)C1CCS(=O)(=O)C1 (stereo not given)	SIAE primary 19 (no result: GSTO1 counter) | SIAE inh conf inactive
C/C(=N/NC(=O)c1cc2ccccc2cc1O)c1ccco1	SIAE primary 23 | SIAE inh conf inactive
COc1ccc(C2Nc3cccc4cccc(c34)N2)cc1	GSTO1 counter 35, SIAE primary 25 | SIAE inh conf inactive
Cc1cnc(C(=O)Oc2ccc(-c3ccccc3)cc2)cn1	SIAE primary 17 | SIAE inh conf inactive
Fc1cccc(NC(=S)N2CCn3cccc3C2c2cccnc2)c1 (stereo not given)	SIAE primary 25 | SIAE inh conf inactive
COc1ccccc1N1C(=O)c2ccccc2NC1c1ccncc1 (stereo not given)	none
O=P(Cc1ccccc1)(Cc1ccccc1)c1ccccc1	none (no result: GSTO1 counter, PAD4 FP inh, Apaf-1 inh)
C/C(=N/NC(=O)c1ccccn1)c1ccco1	none
Oc1ccc(/C=N/Nc2ccnc3cc(Cl)ccc23)c(O)c1	SIAE primary 27 | SIAE inh conf 36
Cc1ccccc1/C=N/Nc1ccnc2cc(Cl)ccc12	SIAE primary 26 (no result: Apaf-1 inh) | SIAE inh conf 31
CC(=O)c1ccc(NCC(=O)N2CCN(S(=O)(=O)c3ccccc3)CC2)cc1	none (no result: GSTO1 counter)
COCCNc1nc(NCCOc2ccccc2Cl)c2sc(-c3ccccc3)cc2n1	SIAE primary 20 (no result: GSTO1 counter, PAD4 FP inh, Apaf-1 inh) | SIAE inh conf 26
N#C/C(=C\c1c[nH]c2ccccc12)C(N)=O	none
COc1ccc(S(=O)(=O)Nc2c(NC3CCCCC3)c3ccccc3oc2=O)cc1Cl	none
COc1cc(/C=C(\C#N)C(N)=O)ccc1OCc1c(C)no[n+]1[O-]	none
COc1ccc2nc(NC(=O)c3ccccc3O)sc2c1	none
COc1cc(CCC(=O)NCCc2ccc(F)cc2)cc(OC)c1OC	SIAE primary 18 | SIAE inh conf inactive
CCN(CCO)C(=O)c1ccc2nc(Cc3ccc(OC)cc3)oc2c1	SIAE primary 24 (no result: Apaf-1 inh) | SIAE inh conf inactive
CN(C)C(=O)c1cnc(Cc2c[nH]c3ccccc23)c(I)c1	SIAE primary 18 (no result: GSTO1 counter, PAD4 FP inh, Apaf-1 inh) | SIAE inh conf inactive
Cc1cc(C)c(NS(=O)(=O)c2c(C(=O)N3CCOCC3)c(C)n(C)c2C)c(C)c1	SIAE primary 18 | SIAE inh conf inactive
Cc1cc(Cl)ccc1NC(=O)CN1C(=O)NC2(CCCC2)C1=O	none
COc1ccccc1CN1CCc2c([nH]c3ccccc23)C1	none

Bioassay records from PubChem BioAssay.
